Measurements as given in the RNAGym collection of RNA variant scans (doi:10.1126/science.aae0568).
Fewer inactive variants are shown than the library holds.

B1: tRNA (parent)
chain: GUUCCGUUGGCGUAAUGGUAACGCGUCUCCCUCCUAAGGAGAAGACUGCGGGUUCGAGUCCCGUACGGAACG

Variants of: B1
Assay: yeast fitness relative to wild type (ratio to wild type); higher = fitter; tRNA-Arg(CCU), competitive growth, 37 C, YPD
In short: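 Amplicons of the tRNA-Arg(CCU) gene were sequenced, 100-nucleotide paired-end, from the start population and from each end population of a pooled yeast competition. The competition, in six parallel replicates, lasted 24 hours in YPD at 37°C. Fitness relative to wild type was calculated from changes in genotype frequencies. Genotypes had to have ≥ 100 starting reads, and estimates < 0.5 were set to 0.5.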

| Variant | yeast fitness |
| --- | --- |
| C30G C33U G58C | 0.574 |
| C30G C33U G58C U64A C66U | ≤ 0.5 |
| C30G C34A A57U C61G | ≤ 0.5 |
| C30G C34A C49G G50A U59C | ≤ 0.5 |
| C30G C34A C49G G50A U64A G68C | ≤ 0.5 |
| C30G C34A G52C | ≤ 0.5 |
| C30G C34G A37G | 0.811 |
| C30G C34G A37G A45G | ≤ 0.5 |
| C30G C34G A40C C66A A69C | 0.527 |
| C30G C34G A57U | ≤ 0.5 |
| C30G C34G C66U | ≤ 0.5 |
| C30G C34U A57G C60U G68C | ≤ 0.5 |
| C30G C34U C49G | 0.615 |
| C30G C34U C49G C55U | ≤ 0.5 |
| C30G C46A | 0.587 |
| C30G C46G A69U | 0.586 |
| C30G C46G C61U | ≤ 0.5 |
| C30G C46G U53C A57G A69U | ≤ 0.5 |
| C30G C46U | 0.648 |
| C30G C46U C49G U64A | ≤ 0.5 |
| C30G C49A | ≤ 0.5 |
| C30G C49A G56A C60G G68C | 0.541 |
| C30G C49A G68A | ≤ 0.5 |
| C30G C49A U53C C66G | 0.513 |

| Variant | yeast fitness |
| --- | --- |
| C30G C49A U54G A65G | ≤ 0.5 |
| C30G C49U | 0.643 |
| C30G C49U G67C | ≤ 0.5 |
| C30G C49U U64A | 0.702 |
| C30G C55A A65U | 0.552 |
| C30G C55G A57C U59C | ≤ 0.5 |
| C30G C60U C62G C66A | 0.695 |
| C30G C61A | ≤ 0.5 |
| C30G C61G | 0.697 |
| C30G C61U | 0.57 |
| C30G C62U | 0.643 |
| C30G C66A | ≤ 0.5 |
| C30G C66G | 0.574 |
| C30G C66U | 0.606 |
| C30G G38C G56A | 0.959 |
| C30G G38C G56A A65G | 0.624 |
| C30G G39A G58U C62A | ≤ 0.5 |
| C30G G39C G44A | ≤ 0.5 |
| C30G G41A | 0.568 |
| C30G G41A A45C | ≤ 0.5 |
| C30G G41A A45C U64A | 0.579 |
| C30G G41A C66U | ≤ 0.5 |
| C30G G41C | 0.616 |
| C30G G41C A70U | ≤ 0.5 |

| Variant | yeast fitness |
| --- | --- |
| C30G G44C G51C | 0.549 |
| C30G G48C G52A G67U | ≤ 0.5 |
| C30G G50A | 0.72 |
| C30G G50C | 0.781 |
| C30G G51A | 0.566 |
| C30G G51C | ≤ 0.5 |
| C30G G52A | 0.605 |
| C30G G52C | 0.512 |
| C30G G52C A69C | ≤ 0.5 |
| C30G G52C C62U | ≤ 0.5 |
| C30G G52C G67A | ≤ 0.5 |
| C30G G56A | 0.75 |
| C30G G56A A57U | ≤ 0.5 |
| C30G G58A | 0.678 |
| C30G G58A G68A | 0.705 |
| C30G G58C C66G | 0.829 |
| C30G G63A | 0.641 |
| C30G G63A A70U | ≤ 0.5 |
| C30G G63C | ≤ 0.5 |
| C30G G67C | 0.637 |
| C30G U32A A42U | ≤ 0.5 |
| C30G U32A G48A G67C | 0.568 |
| C30G U32C G50C | ≤ 0.5 |
| C30G U32C G50C U59C | ≤ 0.5 |

| Variant | yeast fitness |
| --- | --- |
| C30G U32G C55G | ≤ 0.5 |
| C30G U35A C46U G51A G56A | ≤ 0.5 |
| C30G U35A G51C | 0.628 |
| C30G U35C | ≤ 0.5 |
| C30G U35C A42G C49U G56A G58A A70C | 0.591 |
| C30G U35C C66U | ≤ 0.5 |
| C30G U47A C49G C61U G63C | 0.541 |
| C30G U47C C66U | 0.634 |
| C30G U47C G63A G67A | ≤ 0.5 |
| C30G U47G | ≤ 0.5 |
| C30G U53C | 0.632 |
| C30G U53G G63A | ≤ 0.5 |
| C30G U54C | 0.568 |
| C30G U54G | ≤ 0.5 |
| C30G U59A | 0.595 |
| C30G U59C | 0.537 |
| C30G U59C A65U | 0.528 |
| C30G U64C | 0.626 |
| C30U A36C | 0.566 |
| C30U A36C A69U | ≤ 0.5 |
| C30U A36C G52A C55G | ≤ 0.5 |
| C30U A36C G67U | 0.639 |
| C30U A36G | 0.927 |
| C30U A36G A37G | 0.548 |

| Variant | yeast fitness |
| --- | --- |
| C30U A36G G44A C61G | ≤ 0.5 |
| C30U A36U | 0.57 |
| C30U A36U A37G G48A A70G | ≤ 0.5 |
| C30U A36U A57G | ≤ 0.5 |
| C30U A37C | 0.729 |
| C30U A37C C46U | 0.666 |
| C30U A37C C66U | ≤ 0.5 |
| C30U A37C G38A | ≤ 0.5 |
| C30U A37G | 0.656 |
| C30U A37G A70C | 0.59 |
| C30U A37G G39A | 0.552 |
| C30U A37U G52A C61G | ≤ 0.5 |
| C30U A40C | 0.792 |
| C30U A40C A42C G68U | ≤ 0.5 |
| C30U A40C A57C | ≤ 0.5 |
| C30U A40C G63C U64C | ≤ 0.5 |
| C30U A40G | 0.914 |
| C30U A40G C55U U64C | 0.646 |
| C30U A40U | 0.965 |
| C30U A40U C49A G56A A57U | ≤ 0.5 |
| C30U A42C | 0.755 |
| C30U A42C C62G C66G | ≤ 0.5 |
| C30U A42C G48C | ≤ 0.5 |
| C30U A42C G67C A69U | ≤ 0.5 |

| Variant | yeast fitness |
| --- | --- |
| C30U A42G | 0.8 |
| C30U A42G C55U | 0.545 |
| C30U A42G C60G C62G A65G | ≤ 0.5 |
| C30U A42G C62A | ≤ 0.5 |
| C30U A42G G52C | ≤ 0.5 |
| C30U A42U | 0.879 |
| C30U A43C G52A C66U | ≤ 0.5 |
| C30U A43C G58A | 0.99 |
| C30U A43C U54A | 0.611 |
| C30U A43G | 0.647 |
| C30U A43U C55A | ≤ 0.5 |
| C30U A43U C61G A69C | ≤ 0.5 |
| C30U A43U C62U | 0.845 |
| C30U A45C | 0.72 |
| C30U A45G | 0.781 |
| C30U A45G G58A | 0.663 |
| C30U A57C | 0.586 |
| C30U A57G A65U | 0.667 |
| C30U A57G C60G | ≤ 0.5 |
| C30U A65G | 0.932 |
| C30U A65U | 0.876 |
| C30U A69U A70C | 0.737 |
| C30U C31A A40U C49A | 0.682 |
| C30U C31A G41A | ≤ 0.5 |

| Variant | yeast fitness |
| --- | --- |
| C30U C31A U54G | 0.549 |
| C30U C31G A36C U54A | 0.674 |
| C30U C31G A43C G51A | 0.565 |
| C30U C31G C66U | 0.512 |
| C30U C31G U35A | 0.62 |
| C30U C31G U53C | ≤ 0.5 |
| C30U C31U | 1.02 |
| C30U C31U A36C | ≤ 0.5 |
| C30U C31U A45C C49U U53G | ≤ 0.5 |
| C30U C31U C34A A70C | ≤ 0.5 |
| C30U C31U C60G | ≤ 0.5 |
| C30U C31U G41C | 0.526 |
| C30U C33A A36U A43U U54C G56A | 0.54 |
| C30U C33A A43G | ≤ 0.5 |
| C30U C33A G41C A42U | ≤ 0.5 |
| C30U C33A G50C C55G | ≤ 0.5 |
| C30U C33A G56C A70C | ≤ 0.5 |
| C30U C33A G63C U64C | ≤ 0.5 |
| C30U C33G A69C | 0.546 |
| C30U C33G C46G | ≤ 0.5 |
| C30U C33U A43G | 0.569 |
| C30U C33U A57G C60A | ≤ 0.5 |
| C30U C34A | 0.806 |
